Test results taken from ChEMBL document CHEMBL1926624, “Secondary metabolites from the roots of Neolitsea daibuensis and their anti-inflammatory activity” (J Nat Prod, 2011).
≈ marks a conversion by molar mass, not a printed value.

Tests used:
[1] = Antiinflammatory activity in human neutrophils assessed as inhibition of fMLP-induced superoxide anion production; type: functional, cell-based; conditions: Neutrophil
[2] = Antiinflammatory activity in human neutrophils assessed as inhibition of […] superoxide anion production; type: functional, cell-based; conditions: Neutrophil
[3] = target: T1, Nitric oxide synthase, inducible (Mus musculus, UniProt P29477); test: Inhibition of iNOS-mediated NO production in LPS-stimulated mouse RAW264.7 cells after 24 hrs by Griess reagent method; type: cell-based
T1 sequence (P29477 whole entry): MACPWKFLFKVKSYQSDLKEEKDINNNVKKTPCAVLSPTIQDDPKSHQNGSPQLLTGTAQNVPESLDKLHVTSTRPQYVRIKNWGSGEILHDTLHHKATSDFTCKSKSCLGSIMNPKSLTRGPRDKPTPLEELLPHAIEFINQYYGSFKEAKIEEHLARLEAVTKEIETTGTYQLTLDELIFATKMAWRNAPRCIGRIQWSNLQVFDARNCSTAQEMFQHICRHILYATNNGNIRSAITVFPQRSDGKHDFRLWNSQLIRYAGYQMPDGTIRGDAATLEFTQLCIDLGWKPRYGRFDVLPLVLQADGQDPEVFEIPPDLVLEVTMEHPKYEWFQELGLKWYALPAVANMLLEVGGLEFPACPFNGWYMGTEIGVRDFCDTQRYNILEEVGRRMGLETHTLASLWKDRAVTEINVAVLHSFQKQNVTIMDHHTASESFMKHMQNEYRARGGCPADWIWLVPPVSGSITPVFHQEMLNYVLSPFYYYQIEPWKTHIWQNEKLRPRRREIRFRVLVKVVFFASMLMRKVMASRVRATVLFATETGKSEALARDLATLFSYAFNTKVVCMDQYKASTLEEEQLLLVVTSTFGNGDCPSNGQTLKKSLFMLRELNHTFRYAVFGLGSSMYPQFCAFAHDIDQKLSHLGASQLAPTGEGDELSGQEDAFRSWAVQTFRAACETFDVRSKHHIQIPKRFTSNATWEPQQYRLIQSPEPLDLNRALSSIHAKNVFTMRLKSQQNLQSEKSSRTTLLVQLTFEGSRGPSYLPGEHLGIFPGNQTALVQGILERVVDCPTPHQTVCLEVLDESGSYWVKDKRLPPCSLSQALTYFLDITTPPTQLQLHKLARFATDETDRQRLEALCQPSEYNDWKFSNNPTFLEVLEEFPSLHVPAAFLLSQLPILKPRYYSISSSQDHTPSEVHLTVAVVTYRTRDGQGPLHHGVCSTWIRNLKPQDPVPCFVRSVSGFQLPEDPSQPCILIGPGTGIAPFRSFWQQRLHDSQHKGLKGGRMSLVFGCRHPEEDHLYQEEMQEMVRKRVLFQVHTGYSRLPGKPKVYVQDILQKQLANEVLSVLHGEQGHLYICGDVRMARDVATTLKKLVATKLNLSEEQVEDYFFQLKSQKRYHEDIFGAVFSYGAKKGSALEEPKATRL
Summary of the method: (§1)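 RAW 264.7 murine macrophages in DMEM with 10% FCS were grown to confluence for 24 h, then held serum-free for 4 h. Test agent, or 0.1% DMSO vehicle, was given with LPS (200 ng/mL) for 24 h. Supernatant nitrite was measured with Griess reagent (10 min, room temperature) at A550 against a NaNO2 standard curve. % inhibition is relative to vehicle+LPS; Emax at 100 μM; IC50 = concentration giving 50% Emax; n = 4−6.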

[4] = target: T2, Nitric oxide synthase, inducible (Mus musculus) (UniProt P29477); test: Inhibition of iNOS-mediated NO production in LPS-stimulated mouse RAW264.7 cells after 24 hrs by Griess reagent method relative to control; type: cell-based; summary of the method: as §1
T2 sequence (whole entry): T1 sequence (P29477 whole entry)

[5] = Cytotoxicity against mouse RAW264.7 cells assessed as reduction in cell viability after 3 hrs by alamar blue assay; type: cell-based
Summary of the method: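 Viability was tested in the same RAW 264.7 wells after the supernatant was removed for nitrite. 10% AlamarBlue in DMEM was added and the plates incubated at 37 °C. Absorbance was read at 570/600 nm against cell-free blanks, with LPS+vehicle wells set as 100% viability. CC50 = concentration lowering viability by 50%; mean ± SE.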

[6] = target: T2, Nitric oxide synthase, inducible (Mus musculus); test: Inhibition of iNOS-mediated NO production in LPS-stimulated mouse RAW264.7 cells at 25 uM after 24 hrs by Griess reagent method relative to control; type: cell-based
Summary of the method: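 Confluent RAW 264.7 cells, serum-starved 4 h, received test agent at 25 μM, or 0.1% DMSO vehicle, together with LPS (200 ng/mL) for 24 h. Supernatant nitrite was read by Griess reaction, A550, against a NaNO2 standard curve. Result is maximal inhibition expressed as % of vehicle+LPS nitrite; n = 4−6.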

[7] = test system: RAW264.7; test: Cytotoxicity against mouse RAW264.7 cells assessed as reduction in cell viability at 50 uM after 3 hrs by alamar blue assay; type: cell-based; conditions: raw264.7, 3 h

Row | SMILES | IC50 [1] | IC50 [2] | IC50 [3] | Emax [4] | inhibition [4] | CC50 at 3 h [5] | Emax [6] | Activity [7]
1 | Cc1coc2c1[C@H]1C=C(CC[C@@H]3O[C@@]3(C)C2)C(=O)O1 [PSEUDONEOLINDERANE] | 3.21 µg/mL (≈ 12.3 µM) | 3.21 µg/mL (≈ 12.3 µM) |  |  |  |  |  | 
2 | COc1cc2c([nH]c3ccc(O)cc32)c(Cc2ccc(O)cc2)n1 [DAIBUCARBOLINE A] |  |  | 18.4 µM | 96.1% | Dose-dependent effect | 94.8 µM |  | 
3 | C=C[C@@]1(C)Cc2occ(C)c2[C@@H]2OC(=O)C(=C)[C@@H]21 [ISOLINDERALACTONE] |  |  | 0.3 µM |  |  | 66.4 µM | 100% | Toxic
4 | C/C1=C\CCC2=C[C@@H](OC2=O)c2c(C)coc2C1 [LINDERALACTONE] | 8.48 µg/mL (≈ 34.7 µM) | 8.48 µg/mL (≈ 34.7 µM) |  |  |  |  |  | 
5 | N=C(NCCC[C@H](N)C(=O)O)N[N+](=O)[O-] [NITROARGININE] |  |  | 144 µM | 41.2% |  | > 100 µM |  | 
6 | COc1cc(O)c2c(c1)O[C@H](c1ccc(O)cc1)CC2=O [SAKURANETIN] |  |  | 19.6 µM | 85.2% |  | > 100 µM |  | 
7 | N=C(N)NN [PIMAGEDINE] |  |  | 28.5 µM | 83.5% |  | > 100 µM |  | 
8 | COc1cc(O)c2c(=O)c(-c3ccc(O)cc3)coc2c1 [PRUNETIN] |  |  | 10.5 µM | 94.8% |  | > 100 µM |  | 
